Measured values reported in ChEMBL document CHEMBL3853270, “Influence of Birch Bark Triterpenes on Keratinocytes and Fibroblasts from Diabetic and Nondiabetic Donors” (2016).
The source made the active and inactive calls. No cut-off for these calls is given here.

Key:
Format in all cases: functional
Keratinocyte [1] = experiment: Effect on ECM related gene expression in non-diabetic young human primary keratinocytes assessed as FBN1 mRNA levels at 1.96 uM after 6 hrs by qPCR analysis
Method in brief: (§1)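 Primary keratinocytes from nondiabetic young and adult and diabetic adult donors; 400 000 cells per sample, 6 h exposure at 1.96 or 9.81 μM. RNA extracted and read on a high-throughput qPCR chip. Results are fold change versus 0.1% DMSO solvent control from 5−7 independent experiments over two donors per group, SD, one-way ANOVA with Bonferroni post-test.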

Keratinocyte [2] = experiment: Effect on growth factor related gene expression in non-diabetic young human primary keratinocytes assessed as VEGFA mRNA levels at 1.96 uM after 6 hrs by qPCR analysis
Method in brief: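 Primary human keratinocytes (nondiabetic young or adult, diabetic adult donors) were exposed to compound for 6 h, with 0.1% DMSO as solvent control. Total RNA came from 400 000 cells per sample and was assayed on a Fluidigm Biomark high-throughput qPCR chip. Results are fold change vs solvent control, from 2−4 independent experiments on two donors per group, with SD. Groups were compared by one-way ANOVA with Bonferroni post-test.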

Keratinocyte [3] = experiment: Effect on pro-inflammatory related gene expression in non-diabetic young human primary keratinocytes assessed as TNF mRNA levels at 1.96 uM after 6 hrs by qPCR analysis
Keratinocyte [4] = experiment: Effect on MMP1 mRNA expression levels in non-diabetic young human primary keratinocytes at 1.96 uM after 6 hrs by qPCR analysis; method in brief: as §1
Keratinocyte [5] = experiment: Effect on cellular connection related gene expression in non-diabetic adult human primary keratinocytes assessed as GJB2 mRNA levels at 1.96 uM after 6 hrs by qPCR analysis
Keratinocyte [6] = experiment: Effect on pro-inflammatory related gene expression in non-diabetic adult human primary keratinocytes assessed as IL1B mRNA levels at 1.96 uM after 6 hrs by qPCR analysis
Keratinocyte [7] = experiment: Effect on pro-inflammatory related gene expression in diabetic adult human primary keratinocytes assessed as IL1R1 mRNA levels at 1.96 uM after 6 hrs by qPCR analysis
Keratinocyte [8] = experiment: Effect on pro-inflammatory related gene expression in non-diabetic young human primary keratinocytes assessed as IL1B mRNA levels at 9.81 uM after 6 hrs by qPCR analysis
Keratinocyte [9] = experiment: Effect on pro-inflammatory related gene expression in non-diabetic young human primary keratinocytes assessed as IL1R1 mRNA levels at 9.81 uM after 6 hrs by qPCR analysis
Keratinocyte [10] = experiment: Effect on AQP3 mRNA expression levels in non-diabetic young human primary keratinocytes at 9.81 uM after 6 hrs by qPCR analysis; method in brief: as §1
Keratinocyte [11] = experiment: Effect on cellular connection related gene expression in non-diabetic adult human primary keratinocytes assessed as GJB2 mRNA levels at 9.81 uM after 6 hrs by qPCR analysis
Keratinocyte [12] = experiment: Effect on antiinflammatory related gene expression in diabetic adult human primary keratinocytes assessed as NFKBIA mRNA levels at 9.81 uM after 6 hrs by qPCR analysis; method in brief: as §1
Fibroblast [13] = experiment: Effect on antiinflammatory related gene expression in non-diabetic young human primary fibroblasts assessed as SOCS3 mRNA levels at 9.81 uM after 6 hrs by qPCR analysis
Fibroblast [14] = experiment: Effect on transcription factor related gene expression in non-diabetic young human primary fibroblasts assessed as JUN mRNA levels at 1.96 uM after 6 hrs by qPCR analysis
Fibroblast [15] = experiment: Effect on pro-inflammatory related gene expression in non-diabetic adult human primary fibroblasts assessed as IL1R1 mRNA levels at 1.96 uM after 6 hrs by qPCR analysis
Fibroblast [16] = experiment: Effect on pro-inflammatory related gene expression in diabetic adult human primary fibroblasts assessed as IL1B mRNA levels at 1.96 uM after 6 hrs by qPCR analysis
Method in brief: (§2)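 Primary human dermal fibroblasts (young or adult nondiabetic, adult diabetic donor) were treated for 6 h against a 0.1% DMSO solvent control. RNA from 320 000 cells per sample was measured by Fluidigm Biomark high-throughput qPCR. Values are fold change relative to solvent control, from four independent experiments, with SD. One-way ANOVA with Bonferroni post-test was applied.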

Fibroblast [17] = experiment: Effect on antiinflammatory related gene expression in diabetic adult human primary fibroblasts assessed as NFKBIA mRNA levels at 1.96 uM after 6 hrs by qPCR analysis
Method in brief: (§3)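 Primary dermal fibroblasts from one nondiabetic young, one nondiabetic adult and one diabetic adult donor; 320 000 cells per sample, 6 h at 1.96 or 9.81 μM. RNA measured on a high-throughput qPCR chip. Fold change versus 0.1% DMSO control, four independent experiments, SD, one-way ANOVA with Bonferroni post-test.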

Fibroblast [18] = experiment: Effect on transcription factor related gene expression in diabetic adult human primary fibroblasts assessed as JUN mRNA levels at 1.96 uM after 6 hrs by qPCR analysis
Fibroblast [19] = experiment: Effect on chemokines related gene expression in non-diabetic young human primary fibroblasts assessed as IL8 mRNA levels at 9.81 uM after 6 hrs by qPCR analysis; method in brief: as §2
Fibroblast [20] = experiment: Effect on transcription factor related gene expression in non-diabetic young human primary fibroblasts assessed as JUN mRNA levels at 9.81 uM after 6 hrs by qPCR analysis
Fibroblast [21] = experiment: Effect on MMP1 mRNA expression levels in non-diabetic young human primary fibroblasts at 9.81 uM after 6 hrs by qPCR analysis; method in brief: as §3
Fibroblast [22] = experiment: Effect on chemokines related gene expression in non-diabetic adult human primary fibroblasts assessed as IL8 mRNA levels at 9.81 uM after 6 hrs by qPCR analysis
Fibroblast [23] = experiment: Effect on antioxidant related gene expression in non-diabetic adult human primary fibroblasts assessed as SOD2 mRNA levels at 9.81 uM after 6 hrs by qPCR analysis
Fibroblast [24] = experiment: Effect on pro-inflammatory related gene expression in diabetic adult human primary fibroblasts assessed as IL1B mRNA levels at 9.81 uM after 6 hrs by qPCR analysis; method in brief: as §2
Fibroblast [25] = experiment: Effect on pro-inflammatory related gene expression in diabetic adult human primary fibroblasts assessed as IL6 mRNA levels at 9.81 uM after 6 hrs by qPCR analysis; method in brief: as §2
Fibroblast [26] = experiment: Effect on chemokines related gene expression in non-diabetic adult human primary fibroblasts assessed as CCL2 mRNA levels at 1.96 uM after 6 hrs by qPCR analysis
Fibroblast [27] = experiment: Effect on growth factor related gene expression in diabetic adult human primary fibroblasts assessed as GDF15 mRNA levels at 9.81 uM after 6 hrs by qPCR analysis; method in brief: as §2
Fibroblast [28] = experiment: Effect on transcription factor related gene expression in diabetic adult human primary fibroblasts assessed as JUN mRNA levels at 9.81 uM after 6 hrs by qPCR analysis
Fibroblast [29] = experiment: Effect on antioxidant related gene expression in non-diabetic young human primary fibroblasts assessed as NFE2L2 mRNA levels at 9.81 uM after 6 hrs by qPCR analysis
Fibroblast [30] = experiment: Effect on growth factors related gene expression in non-diabetic adult human primary fibroblasts assessed as FGF2 mRNA levels at 1.96 uM after 6 hrs by qPCR analysis; method in brief: as §2
[31] = Effect on wound healing activity in diabetic adult human primary keratinocytes assessed as upregulation of TNFalpha protein levels at 1.96 uM after 24 hrs by bead-based suspension array analysis; details: Keratinocyte

## C=C(C)[C@@H]1CC[C@]2(CO)CC[C@]3(C)[C@H](CC[C@@H]4[C@@]5(C)CC[C@H](O)C(C)(C)[C@@H]5CC[C@]43C)[C@@H]12 [BETULIN]
Keratinocyte [1]
  fold change (FC): 1.8
Keratinocyte [2]
  fold change (FC): 1.3
Keratinocyte [3]
  fold change (FC): 4.5
Keratinocyte [4]
  fold change (FC): 1
Keratinocyte [5]
  fold change (FC): 0.7
Keratinocyte [6]
  fold change (FC): 0.8
Keratinocyte [7]
  fold change (FC): 0.8
Keratinocyte [8]
  fold change (FC): 0.9
Keratinocyte [9]
  fold change (FC): 1
Keratinocyte [10]
  fold change (FC): 1.1
Keratinocyte [11]
  fold change (FC): 0.8
Keratinocyte [12]
  fold change (FC): 2
Fibroblast [13]
  fold change (FC): 3.2
Fibroblast [14]
  fold change (FC): 1
Fibroblast [15]
  fold change (FC): 4.8
Fibroblast [16]
  fold change (FC): 7.6
Fibroblast [17]
  fold change (FC): 3.1
Fibroblast [18]
  fold change (FC): 1.3
Fibroblast [19]
  fold change (FC): 32
Fibroblast [20]
  fold change (FC): 1.6
Fibroblast [21]
  fold change (FC): 1
Fibroblast [22]
  fold change (FC): 991
Fibroblast [23]
  fold change (FC): 18
Fibroblast [24]
  fold change (FC): 2.9
Fibroblast [25]
  fold change (FC): 5.3
Fibroblast [26]
  fold change (FC): 171
Fibroblast [27]
  fold change (FC): 1.8
Fibroblast [28]
  fold change (FC): 1.2
Fibroblast [29]
  fold change (FC): 1.4
Fibroblast [30]
  fold change (FC): 2.9
[31]
  Activity: Active
